Assay outcomes: PubChem, several laboratories
CRFBP-R2 block: antagonists of CRF-binding protein/CRF-R2 receptor complex; HEK293 CRF-R2/CRF-BP, CRF-induced calcium fluorescence; inhibition, % at 11.8 µM; actives 0.59% (n = 350,000);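 active = inhibition of the ligand-induced calcium signal above about 50% at the single tested concentration, limit read from the data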
CRFR2-BP ag: CRF-BP/CRF-R2 complex agonism | HEK293 CRF-R2/CRF-BP, calcium dye fluorescence (FLIPR); percent of saturating CRF peptide response | activation, % at 13.2 µM | actives 0.46% (n = 350,000);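 active = activation of at least 50%, plus an integration ratio under a set limit after plate pattern correction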;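 also: plate controls were neutral control wells without compound for no effect and CRF at EC100 for full effect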
zfTRPN1 agonist: activates the zebrafish TRPN1 channel; HEK293 zebrafish TRPN1-YFP, Fluo-8 calcium fluorescence; 100% = response to 87 µM carbachol; activation, % at 3 µM; actives 0.18% (n = 220,000); AID 1424;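 active = activation above its plate's cutoff, the mean activation of test wells on that plate plus 3 SD, cut at about 19% in these data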;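 also: 0% = DMSO alone and 100% = 87 µM carbachol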
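System: zebrafish TRPN1-YFP in HEK293 cells / Dosing: 3 µM single point / Timing: dye loading 1 h at 37 °C, then 30 min room temperature / Signal: Fluo-8 calcium fluorescence, excitation 470-495 nm, emission 515-575 nm / Read-out basis: percent activation from peak over basal fluorescence ratio, control-normalized / Control set: high carbachol 87 µM, low DMSO alone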
TRPML3 ag: agonists of human TRPML3 channel; Q8TDD5; HEK293 TRPML3-YFP, Fluo-8 calcium fluorescence; 100% = the carbachol control signal; activation, % at 3 µM; actives 0.29% (n = 220,000); AID 1448;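 active = activation above its plate's cutoff, the mean activation of the plate's test wells plus 3 SD, cut at about 12% in these data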;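 also: 0% = DMSO only wells and 100% = carbachol wells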
Target sequence (Q8TDD5 whole entry, looked up): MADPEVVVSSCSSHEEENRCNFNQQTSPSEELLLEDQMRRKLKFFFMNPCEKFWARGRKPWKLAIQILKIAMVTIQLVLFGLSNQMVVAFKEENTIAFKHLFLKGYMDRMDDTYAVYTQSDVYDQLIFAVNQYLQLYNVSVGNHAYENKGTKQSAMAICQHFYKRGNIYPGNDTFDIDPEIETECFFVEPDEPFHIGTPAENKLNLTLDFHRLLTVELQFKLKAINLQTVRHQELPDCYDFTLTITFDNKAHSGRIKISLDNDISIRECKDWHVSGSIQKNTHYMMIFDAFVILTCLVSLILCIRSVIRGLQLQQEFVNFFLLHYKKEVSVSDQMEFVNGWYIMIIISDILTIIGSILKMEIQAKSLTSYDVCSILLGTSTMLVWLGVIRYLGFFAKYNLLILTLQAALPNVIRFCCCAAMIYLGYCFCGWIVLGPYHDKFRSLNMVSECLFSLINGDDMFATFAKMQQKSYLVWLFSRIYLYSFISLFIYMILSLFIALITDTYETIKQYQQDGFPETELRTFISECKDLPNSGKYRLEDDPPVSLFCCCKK
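Test system: TRPML3-YFP stable HEK293 cells. Doses: single point at 3 µM. Incubation: dye loading 1 h 37 °C then 30 min ambient, 125 s read. Signal: Fluo-8 calcium dye fluorescence, ex 470-495, em 515-575 nm. Measure: percent activation from peak-to-basal fluorescence ratio, scaled between DMSO and carbachol.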
GPR7 antagonist: blocks human GPR7 receptor signaling | GPR7-expressing cells, fluorescence antagonist assay | actives 1.1% (n = 290,000) | inhibition, % at 4.4 µM | AID 1861 | P48145; in the data active = inhibition above about 16%, passing the limit was not always enough;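 also: cells stimulated with the agonist NPW; 0% = agonist with vehicle and 100% = vehicle without agonist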
GPR7 antag conf: human GPR7 antagonism, confirmation assay | inhibition, % at 4.4 µM | actives 52% (n = 2,400) | GPR7-expressing cells, calcium fluorescence antagonist mode | shares compounds with GPR7 antagonist | AID 1952; in the data active = inhibition above about 24%;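 also: stimulated with the GPR7 agonist NPW; 0% = agonist plus vehicle and 100% = vehicle alone without agonist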
MCHR1 antagonist: antagonizes human MCHR1, a GPR7 antagonist counter-screen; inhibition, % at 4.4 µM; actives 62% (n = 2,400); shares compounds with GPR7 antagonist; MCHR1-expressing cells, fluorescence antagonist assay; AID 2148; in the data active = inhibition above about 22%;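 also: 0% = vehicle with agonist and 100% = vehicle without agonist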
An asterisk follows results filed as active; . = no result shown. An excerpt weighted towards active compounds, which were near 2% of everything screened.

SMILES	CRFBP-R2 block	CRFR2-BP ag	zfTRPN1 agonist	TRPML3 ag	GPR7 antagonist	GPR7 antag conf	MCHR1 antagonist
CC(C)[C@H](NC(=O)N1CCn2c1nc1ccccc12)C(=O)N[C@@H](C(=O)O)c1ccccc1	16	4	.	.	-7	.	.
COc1cc(C(=O)OCC(=O)N2c3ccccc3NC(=O)C2(C)C)ccc1OCC(C)C	-7	2	.	.	.	.	.
Cn1c(=O)c(/C=C/c2ccc(F)cc2)nc2ccccc21	0	4	2	1	7	.	.
Cn1c(C(=O)N2CCN(c3nc4ccccc4s3)CC2)cc2sccc21	-85	-1	2	1	-8	.	.
Cc1cc(Br)ccc1OCCCCN1CCCCC1	-13	0	0	1	2	.	.
O=C(CSc1n[nH]c(=O)[nH]c1=O)c1ccc([N+](=O)[O-])cc1	-2	-1	1	1	26*	-4	-6
COCCNc1nnc(SCC(=O)NC(=O)c2ccccc2)s1	4	0	.	.	.	.	.
COc1ccc(Cl)cc1N(C(=O)c1ccco1)C(C(=O)NC1CCCC1)c1cccnc1 (configuration not stated)	-3	-1	.	.	23*	9	2
CN(C)S(=O)(=O)N1CCC(Oc2ccc(C(=O)NC3Cc4ccccc4C3)cc2)CC1	-8	1	.	.	51*	66*	75*
COc1ccccc1NS(=O)(=O)c1cc([N+](=O)[O-])ccc1N/N=C/c1c(C)[nH]c2ccccc12	-92	37	1	1	7	.	.
O=C(CCC1CC(=O)Nc2ccccc21)NCc1ccc(F)cc1 (configuration not stated)	7	-1	1	0	33*	12	23*
CC(=O)N1CCN(C(=O)C(Cc2ccccc2)NC(=O)c2ccccc2)CC1 (configuration not stated)	-9	1	.	.	.	.	.
C/C(CC(=O)Nc1ccc2c(c1)OCCO2)=N\NC(=O)c1ccc([N+](=O)[O-])cc1Cl	2	-1	.	.	34*	-5	-1
Cc1cc(NC(=O)NC2CC(=O)N(c3ccc4c(c3)OCCO4)C2)no1 (configuration not stated)	-1	-1	1	0	-7	.	.
O=C(NCc1ccc2c(c1)OCO2)C(=O)Nc1cc2c3c(c1)CC(=O)N3CCC2	10	-1	.	.	.	.	.
O=[N+]([O-])c1ccc(O)c(CN2CCCCCC2)c1	0	0	.	.	-17	.	.
Cc1ccc(OCCNC(=O)c2ccc(NC(=O)CC3SC(N4CCCC4)=NC3=O)cc2)cc1 (configuration not stated)	13	-1	.	.	.	.	.
CC(C)c1nc(SCC(=O)c2c[nH]c3ccccc23)n[nH]1	-8	-1	0	-1	33*	8	18
O=[N+]([O-])c1cc(S(=O)(=O)N2CCCCCC2)ccc1Cl	22	-3	-3	22*	39*	63*	19
COc1cccc(NC(=O)c2cnsn2)c1	-8	0	-1	0	25*	5	3
O=C(CSc1nnc(COc2ccccc2)n1Cc1ccco1)Nc1ccc2c(c1)OCCO2	4	0	-1	0	29*	31*	33*
COc1ccc(CN(CCC(c2ccccc2)C2CCOC(C)(C)C2)C(C)=O)cc1 (configuration not stated)	-8	-4	-1	-1	24*	5	26*
CCN(CC(=O)NCc1ccc(Cl)cc1)C(=O)c1cccc(S(=O)(=O)Nc2ccc(OC)cc2)c1	-10	1	.	.	.	.	.
C=CCN(c1ccccc1)S(=O)(=O)c1cccc(C(=O)OCC(=O)NC2CC2)c1	15	0	-1	0	-5	.	.
N#C/C(=C\c1ccccc1[N+](=O)[O-])C(=O)NCc1ccccc1	-31	23	2	3	18	.	.
SMILES	CRFBP-R2 block	CRFR2-BP ag	zfTRPN1 agonist	TRPML3 ag	GPR7 antagonist	GPR7 antag conf	MCHR1 antagonist
CCCOc1ccc(C(=O)NNC(=S)NC(=O)c2ccccc2)cc1	-94	180*	.	.	42*	60*	62*
O=C(CN1C(=O)COc2ccc(S(=O)(=O)N3CCCCCC3)cc21)NCc1ccc(F)cc1	13	-2	.	.	-1	.	.
N#Cc1ccc(OCC(=O)Nc2cc(S(=O)(=O)N3CCOCC3)ccc2N2CCCC2)cc1	3	0	.	.	.	.	.
O=C1CCC(c2ccccc2)N1c1ccccc1 (configuration not stated)	-10	-8	.	.	.	.	.
CC(C)CCC1(CCNC(C)c2cccs2)CCOC(C)(C)C1 (configuration not stated)	-39	2	0	0	23*	16	5
Cc1cccc(C(=O)NC(=S)NNC(=O)c2ccc(Cl)cc2)c1	-148	213*	102*	44*	32*	58*	50*
CCOc1ccc([N+](=O)[O-])c(N)c1	9	0	-1	0	28*	4	5
N#Cc1nc(COc2ccc(F)cc2)oc1N1CCC(Cc2ccccc2)CC1	-11	4	1	1	30*	48*	47*
COc1ccccc1N1CCN(C2CC(=O)N(c3cccc(Cl)c3)C2=O)CC1 (configuration not stated)	-10	-2	.	.	-2	.	.
Cc1ccc2nc(C)c(CN3CCN(c4ccc([N+](=O)[O-])cc4Cl)CC3)n2c1	.	.	.	.	23*	52*	52*
O=C(Cc1ccc([N+](=O)[O-])cc1)Nc1cccc(C(=O)N2CCCCC2)c1	4	0	.	.	.	.	.
O=C(C[n+]1cc(-c2ccccc2)n2c1CCCCC2)c1ccc(Cl)cc1	-5	2	0	0	8	.	.
O=C(CCN1C(=O)COc2ccccc21)NCc1cccnc1	-7	0	2	1	28*	-4	21
Cc1nonc1C(=O)N1CCCC(Nc2ccc(C(C)C)cc2)C1 (configuration not stated)	-5	-2	.	.	25*	5	26*
CC1CCCC(NC(=S)Nc2ccc(SC(F)F)cc2)C1C (configuration not stated)	15	12	14	4	45*	32*	54*
CCS(=O)(=O)c1ncc(Cl)c(C(=O)Nc2ccc(S(=O)(=O)N3CCC(C)CC3)cc2)n1	34	0	.	.	58*	89*	95*
O=C(CSc1nnc(COc2ccc(Cl)cc2)o1)Nc1ccc(N2CCOCC2)cc1	18	1	.	.	.	.	.
Cc1c(N)cccc1-n1cnnn1	2	3	2	1	24*	-1	5
O[C@@H]1CN(Cc2ccccc2Cl)CC[C@H]1N1CCOCC1	0	1	.	.	-8	.	.
